ChEMBL document CHEMBL1157732, “Piperazinyl pyrimidine derivatives as potent gamma-secretase modulators” (Bioorg Med Chem Lett, 2010)

What was measured:
[1] = Activity at gamma-secretase expressed in human SH-SY5Y cells assessed as inhibition of amyloid beta 42 production by electrochemiluminescence assay; assay type: cell-based
Method in brief: (§1)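 SH-SY5Y cells stably overexpressing the β-APP C-terminal fragment SPA4CT; Aβ40 and Aβ42 peptides secreted into the medium quantified by electrochemiluminescent detection; IC50 values derived from these measurements.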

[2] = Activity at gamma-secretase expressed in human SH-SY5Y cells assessed as inhibition of amyloid beta 40 production by electrochemiluminescence assay; assay type: cell-based; method in brief: as §1
[3] = target: Gamma-secretase; experiment: Inhibition of gamma-secretase-mediated NotchdeltaE cleavage in human HeLa cells by luciferase assay; assay type: cell-based
[4] = target: Gamma-secretase (Homo sapiens) (UniProt Q96BI3+Q9NZ42+Q8WW43+P49768+Q92542+P49810); experiment: Selectivity ratio, IC50 for human gamma-secretase-mediated NotchdeltaE cleavage to IC50 for gamma-secretase-mediated amyloid beta 42 production; assay type: protein-complex assay

| SMILES | IC50 [1] | IC50 [2] | IC50 [3] | Ratio IC50 [4] |
| --- | --- | --- | --- | --- |
| COc1ccc(N2CCN(c3nccc(Nc4cc(C)ccc4C)n3)CC2(C)C)cc1 | 1000 nM | 4580 nM |  |  |
| COc1ccc(N2CCN(c3nc(Nc4cc(C(C)(C)C)ccc4C)cc(N(C)CCN(C)C)n3)CC2(C)C)cc1 | 213 nM | 1970 nM |  |  |
| COc1ccc(N2CCN(c3nc(Nc4cc(C(C)(C)C)ccc4C)cc(OCCN4CCOCC4)n3)CC2(C)C)cc1 | 263 nM | 6150 nM | > 50000 nM | > 190 |
| CCOc1cc(C)c(Nc2ccnc(N3CCN(c4ccc(OC)cc4)C(C)(C)C3)n2)cc1C | 534 nM | 6300 nM |  |  |
| COc1ccc(N2CCN(c3nccc(Nc4cc(C(C)(C)C)ccc4C)n3)CC2(C)C)cc1 | 255 nM | 5560 nM |  |  |
| COc1ccc(N2CCN(c3nc(Nc4cc(C(C)(C)C)ccc4C)cc(C(=O)O)n3)CC2(C)C)cc1 | 234 nM | 1930 nM |  |  |
| COc1ccc(N2CCN(c3nccc(Nc4cc(C(C)(C)C)nn4CC(F)(F)F)n3)CC2(C)C)cc1 | 272 nM | 5090 nM |  |  |
| CCN(CC)c1cc(C)c(Nc2ccnc(N3CCN(c4ccc(OC)cc4)CC3)n2)cc1C | 1910 nM | 3740 nM |  |  |
| COc1ccc(N2CCN(c3nccc(Nc4cc(C(C)(C)C)nn4C)n3)CC2(C)C)cc1 | 150 nM | 1940 nM |  |  |
| COc1ccc(N2CCN(c3nc(Nc4cc(C(C)(C)C)ccc4C)cc(C(=O)NCCN(C)C)n3)CC2(C)C)cc1 | 112 nM | 1710 nM |  |  |
| CCOc1ccc(Nc2ccnc(N3CCN(c4ccc(OC)cc4)C(C)(C)C3)n2)c(C)c1 | 3440 nM | 10000 nM |  |  |
| COc1ccc(N2CCN(c3nc(CS(C)(=O)=O)cc(Nc4cc(C(C)(C)C)ccc4C)n3)CC2(C)C)cc1 | 348 nM | 6460 nM |  |  |
| COc1ccc(N2CCN(c3nc(Nc4cc(C(C)(C)C)ccc4C)cc(OCCN(C)C)n3)CC2(C)C)cc1 | 108 nM | 1590 nM | 28800 nM | 270 |
| COc1ccc(N2CCN(c3nc(N)cc(Nc4cc(C(C)(C)C)ccc4C)n3)CC2(C)C)cc1 | 88 nM | 830 nM | 34400 nM | 390 |
| COc1ccc(N2CCN(c3nc(Nc4cc(C(C)(C)C)ccc4C)cc(S(C)(=O)=O)n3)CC2(C)C)cc1 | 400 nM | 5780 nM |  |  |
| CCOc1cc(C)c(Nc2ccnc(N3CCN(c4ccc(OC)cc4)C(C)(C)C3)n2)cc1C(C)C | 35.6 nM | 737 nM |  |  |

More lines, in order of falling IC50 [1], values ahead:

| IC50 [1] | IC50 [2] | IC50 [3] | Ratio IC50 [4] | SMILES |
| --- | --- | --- | --- | --- |
| 695 nM | 1000 nM |  |  | COc1ccc(N2CCN(c3nccc(Nc4cc(C(C)(C)C)ccc4Cl)n3)CC2(C)C)cc1 |
| 572 nM | 6410 nM |  |  | COc1ccc(N2CCN(c3nc(CC(=O)O)cc(Nc4cc(C(C)(C)C)ccc4C)n3)CC2(C)C)cc1 |
| 410 nM | 2280 nM |  |  | COc1ccc(N2CCN(c3nccc(Nc4cc(-c5ccccc5)ccc4C)n3)CC2(C)C)cc1 |
| 307 nM | 2980 nM |  |  | CNC(=O)c1cc(Nc2cc(C(C)(C)C)ccc2C)nc(N2CCN(c3ccc(OC)cc3)C(C)(C)C2)n1 |
| 262 nM | 5680 nM | > 50000 nM | > 190 | COc1ccc(N2CCN(c3nc(Nc4cc(C(C)(C)C)ccc4C)cc(OC)n3)CC2(C)C)cc1 |
| 235 nM | 5600 nM | > 50000 nM | > 210 | COc1ccc(N2CCN(c3nc(Nc4cc(C(C)(C)C)ccc4C)cc(OCCC4CCCN4C)n3)CC2(C)C)cc1 (stereo not given) |
| 216 nM | 5450 nM | > 50000 nM | > 230 | COc1ccc(N2CCN(c3nc(Nc4cc(C(C)(C)C)ccc4C)cc(OCCC(C)(C)O)n3)CC2(C)C)cc1 |
| 194 nM | 8120 nM | > 50000 nM | > 250 | COc1ccc(N2CCN(c3nc(Nc4cc(C(C)(C)C)ccc4C)cc(C(=O)NCC4CCCO4)n3)CC2(C)C)cc1 (stereo not given) |
| 169 nM | 2950 nM |  |  | CCN(CC)c1cc(C)c(Nc2ccnc(N3CCN(c4ccc(OC)cc4)C(C)(C)C3)n2)cc1C |
| 85 nM | 2290 nM |  |  | COC(=O)c1cc(Nc2cc(C(C)(C)C)ccc2C)nc(N2CCN(c3ccc(OC)cc3)C(C)(C)C2)n1 |
| 34 nM | 823 nM | 6140 nM | 180 | COc1ccc(N2CCN(c3nc(CO)cc(Nc4cc(C(C)(C)C)ccc4C)n3)CC2(C)C)cc1 |
